From ChEMBL document CHEMBL3875214, “Quercetin-glutamic acid conjugate with a non-hydrolysable linker; a novel scaffold for multidrug resistance reversal agents through inhibition of P-glycoprotein” (Bioorg Med Chem, 2017)
The source made the active and inactive calls. No cut-off for these calls is given here.

Tests used:
Homo sapiens [1] = species on record: Homo sapiens; experiment: Inhibition of P-gp in human MES-SA/Dx5 cells assessed as potentiation of actinomycin D-induced cytotoxicity by measuring fold reduction in actinomycin D EC50 at 5 uM after 72 hrs by MTT assay relative to untreated control; assay type: cell-based
Summary of the method: (§1)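 MES-SA/Dx5 cells were seeded at 5×10^3 per well in complete RPMI-1640 and left 24 h at 37 °C, 5% CO2. Anticancer drug was added at 0.0001–100 µM final, with or without modulator at 5 µM (1% DMSO), for 72 h. Viability was read by MTT at 570 nm and survival % was blank-corrected against 1% DMSO controls. IC50s came from survival curves. Fold reversal = IC50 untreated / IC50 with modulator. Three independent experiments were run, reported as mean ± SD.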

Homo sapiens [2] = species on record: Homo sapiens; experiment: Inhibition of P-gp in human MES-SA/Dx5 cells assessed as potentiation of paclitaxel-induced cytotoxicity by measuring fold reduction in paclitaxel EC50 at 5 uM after 72 hrs by MTT assay relative to untreated control; assay type: cell-based; summary of the method: as §1
[3] = Inhibition of P-gp in human MES-SA/Dx5 cells assessed as potentiation of paclitaxel-induced cytotoxicity by measuring compound concentration required for reduction of paclitaxel IC50 by half after 72 hrs by MTT assay; assay type: cell-based; settings: MES-SA/Dx5, 72 h
[4] = Inhibition of P-gp in human MES-SA/Dx5 cells assessed as potentiation of vinblastine-induced cytotoxicity by measuring compound concentration required for reduction of vinblastine IC50 by half after 72 hrs by MTT assay; assay type: cell-based; settings: MES-SA/Dx5, 72 h
[5] = Half life in P-gp over-expressing human MES-SA/Dx5 cells up to 100 uM by HPLC analysis; assay type: ADME, cell-based
Summary of the method: (§2)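 MES-SA or MES-SA/Dx5 cells were incubated with compound for up to 48 h (0, 24, 48 h). Cell lysates were analysed by HPLC for intact compound and for released quercetin, and half-lives were derived from these measurements.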

[6] = Inhibition of P-gp in human MES-SA/Dx5 cells assessed as potentiation of doxorubicin-induced cytotoxicity by measuring compound concentration required for reduction of doxorubicin IC50 by half after 72 hrs by MTT assay; assay type: cell-based; settings: MES-SA/Dx5, 72 h
[7] = Stability in human MES-SA cells assessed as reduction in quercetin release up to 100 uM by HPLC analysis; assay type: ADME, cell-based; summary of the method: as §2
Homo sapiens [8] = species on record: Homo sapiens; experiment: Inhibition of P-gp in human MES-SA/Dx5 cells assessed as increase in doxorubicin accumulation at 5 uM after 30 mins by flow cytometry relative to control; assay type: cell-based
Homo sapiens [9] = species on record: Homo sapiens; experiment: Inhibition of P-gp in human MES-SA/Dx5 cells assessed as potentiation of vinblastine-induced cytotoxicity by measuring fold reduction in vinblastine EC50 at 5 uM after 72 hrs by MTT assay relative to untreated control; assay type: cell-based; summary of the method: as §1
[10] = Half life in human MES-SA cells up to 100 uM by HPLC analysis; assay type: ADME, cell-based; summary of the method: as §2
[11] = Stability in P-gp over-expressing human MES-SA/Dx5 cells assessed as reduction in quercetin release up to 100 uM by HPLC analysis; assay type: ADME, cell-based; summary of the method: as §2
Homo sapiens [12] = species on record: Homo sapiens; experiment: Inhibition of P-gp in human MES-SA/Dx5 cells assessed as potentiation of doxorubicin-induced cytotoxicity by measuring fold reduction in doxorubicin EC50 at 5 uM after 72 hrs by MTT assay relative to untreated control; assay type: cell-based; summary of the method: as §1
[13] = Antioxidant activity assessed as DPPH radical scavenging activity; assay type: functional
Homo sapiens [14] = species on record: Homo sapiens; experiment: Activity at human P-gp expressed in membranes assessed as stimulation of P-gp ATPase activity at 100 uM after 40 mins in presence of MgATP by […] relative to control
Summary of the method: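 Human Pgp membrane, 25 µg, incubated at 37 °C with compound at 100 µM, alongside Na3VO4 (100 µM) and 0.1% DMSO solvent controls. Reaction was started with 5 mM MgATP and run 40 min at 37 °C. Leftover ATP was read as luciferase luminescence after 20 min at room temperature. Activity was taken as the luminescence drop relative to the Na3VO4 sample.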

[15] = Inhibition of P-gp in human MES-SA/Dx5 cells assessed as potentiation of actinomycin D-induced cytotoxicity by measuring compound concentration required for reduction of actinomycin D IC50 by half after 72 hrs by MTT assay; assay type: cell-based; settings: MES-SA/Dx5, 72 h

| SMILES | fold change (FC) (Homo sapiens [1]) | fold change (FC) (Homo sapiens [2]) | EC50 [3] | EC50 [4] | half-life [5] | EC50 [6] | Stability [7] | fold change (FC) (Homo sapiens [8]) | fold change (FC) (Homo sapiens [9]) | half-life [10] | Stability [11] | fold change (FC) (Homo sapiens [12]) | Activity [13] | fold change (FC) (Homo sapiens [14]) | EC50 [15] |
| --- | --- | --- | --- | --- | --- | --- | --- | --- | --- | --- | --- | --- | --- | --- | --- |
| O=C(O)CC[C@H](NC(=O)COc1cc(O)c2c(=O)c(O)c(-c3ccc(O)c(O)c3)oc2c1)C(=O)O | 48.4 | 34.6 | 2100 nM | 2500 nM | 30 h | 2200 nM | Stable | 2.3 | 26 | 30 h | Stable | 25.6 | Active | 3.1 | 2300 nM |
| O=c1c(O)c(-c2ccc(O)c(O)c2)oc2cc(O)cc(O)c12 | 3.06 | 2.48 | – | – | – | – | – | – | 2.75 | – | – | 1.94 | Active | – | – |
| O=C(O)CC[C@H](NCCOc1cc(O)c2c(=O)c(O)c(-c3ccc(O)c(O)c3)oc2c1)C(=O)O | 20.5 | 17.3 | 2500 nM | 2400 nM | 56 h | 2800 nM | Stable | 2.1 | 16.2 | 56 h | Stable | 22.3 | Active | 2.8 | 2700 nM |
